Measured values reported in ChEMBL document CHEMBL4196128 (ACS Med Chem Lett, 2018).

Legend:
[1] = Oral bioavailability in Sprague-Dawley rat at 10 mg/kg; assay type: ADME, organism-based; details: in vivo
How it was run: (§1)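 Oral dosing in male CD1 mice (30 mg/kg, n = 27), Sprague–Dawley rats (10 mg/kg, n = 3), beagle dogs (30 mg/kg, n = 3) and cynomolgus monkeys (10 mg/kg, n = 3). Mean Tmax was read from plasma concentration–time data. Bioavailability was derived from oral AUC(0–∞) compared with intravenous AUC.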

Cavia porcellus [2] = assay: Cardiotoxicity in telemetered guinea pig assessed as changes in QRS interval at 30 to 100 mg/kg; assay type: toxicity, organism-based; details: in vivo
How it was run: (§2)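 Telemetered guinea pigs were exposed at 30 and 100 mg/kg. Electrocardiographic PR, QRS and QT/QTc intervals were monitored for changes related to the test article, and exposure was referenced to total Cmax.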

A2058 = assay: Antiproliferative activity against human A2058 cells harboring BRAF V600E/D mutant measured after 4 days; assay type: functional, cell-based; details: A2058, 96 h
[3] = Apparent permeability across basolateral to apical side in human Caco2 cells; assay type: ADME, cell-based; details: Caco-2, read-out: permeability
[4] = target: T1, Mitogen-activated protein kinase; ERK1/ERK2 (Homo sapiens) (UniProt P27361+P28482); assay: Inhibition of ERK1/2 phosphorylation in human A2058 cells at 30 nM after 24 hrs by Western blot analysis relative to control; assay type: cell-based
How it was run: (§3)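 A2058 melanoma cells were treated across a compound dose range. pERK1/2 and pRSK levels were detected by Western blot analysis.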

[5] = target: Mitogen-activated protein kinase 1 (Homo sapiens, UniProt P28482); assay: Inhibition of ERK2 (unknown origin) using peptide substrate measured after 45 mins by IMAP assay
[6] = Mean residence time in monkey at 1 mg/kg, iv; details: cynomolgus monkey, in vivo
[7] = target: T1, Mitogen-activated protein kinase; ERK1/ERK2 (Homo sapiens); assay: Inhibition of ERK1/2 in human A2058 cells assessed as reduction in RSK phosphorylation after 24 hrs by Western blot analysis; assay type: cell-based; how it was run: as §3
[8] = Oral bioavailability in monkey at 10 mg/kg; details: cynomolgus monkey, in vivo
Cavia porcellus [9] = assay: Cardiotoxicity in telemetered guinea pig assessed as changes in QTc interval at 30 to 100 mg/kg; assay type: toxicity, organism-based; details: in vivo; how it was run: as §2
[10] = Protein binding in mouse plasma at 10 uM; assay type: ADME, cell-free; details: read-out: PPB
[11] = target: Mitogen-activated protein kinase 3 (Homo sapiens, UniProt P27361); assay: Inhibition of ERK1 (unknown origin) using peptide substrate measured after 45 mins by IMAP assay
[12] = Protein binding in dog plasma at 10 uM; assay type: ADME, cell-free, Canis lupus familiaris; details: read-out: PPB
[13] = Half life in monkey at 1 mg/kg, iv; details: cynomolgus monkey, in vivo
HT-29 = assay: Antiproliferative activity against human HT-29 cells harboring BRAF V600E/D mutant measured after 4 days; assay type: functional, cell-based; details: HT-29, 96 h
Cavia porcellus [14] = assay: Cardiotoxicity in telemetered guinea pig assessed as changes in PR interval at 30 to 100 mg/kg; assay type: toxicity, organism-based; details: in vivo; how it was run: as §2
[15] = Half life in Sprague-Dawley rat at 3 mg/kg, iv; assay type: ADME, organism-based; details: in vivo
How it was run: (§4)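 The compound was given intravenously as an aqueous solution in 20% hydroxypropyl-β-cyclodextrin. Animals were male CD1 mice (10 mg/kg, n = 30), Sprague–Dawley rats (3 mg/kg, n = 3), beagle dogs (3 mg/kg, n = 3) and cynomolgus monkeys (1 mg/kg, n = 3). Plasma concentration–time data gave mean AUC(0–∞), half-life, mean residence time, clearance and Vd,ss.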

[16] = Clearance in Sprague-Dawley rat at 3 mg/kg, iv; assay type: ADME, organism-based; details: in vivo; how it was run: as §4
[17] = target: T1, Mitogen-activated protein kinase; ERK1/ERK2 (Homo sapiens); assay: Inhibition of ERK1/2 phosphorylation in human A2058 cells after 24 hrs by Western blot analysis; assay type: cell-based; how it was run: as §3
Cytochrome P450 3A4 = Cytochrome P450 3A4 (Homo sapiens, UniProt P08684); assay: Inhibition of CYP3A4 (unknown origin) preincubated followed by substrate addition; assay type: ADME
Cytochrome P450 2C19 = Cytochrome P450 2C19 (Homo sapiens, UniProt P33261); assay: Inhibition of CYP2C19 (unknown origin) preincubated followed by substrate addition; assay type: ADME
[18] = Oral bioavailability in Beagle dog at 30 mg/kg; assay type: ADME, organism-based, Canis lupus familiaris; details: in vivo; how it was run: as §1
[19] = Mean residence time in Beagle dog at 3 mg/kg, iv; assay type: ADME, organism-based, Canis lupus familiaris; details: in vivo
How it was run: (§5)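 Intravenous dosing in male CD1 mice (10 mg/kg, n = 30), Sprague–Dawley rats (3 mg/kg, n = 3), beagle dogs (3 mg/kg, n = 3) and cynomolgus monkeys (1 mg/kg, n = 3). Vehicle was aqueous 20% hydroxypropyl-β-cyclodextrin. Mean residence time and steady-state volume of distribution were taken from plasma concentration–time profiles as mean parameters.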

Caspase (Homo sapiens) = Caspase (Homo sapiens) (UniProt P49662+P55211+P42574+P51878+P55212+P55210+Q14790+P29466+P42575+Q92851+P31944+Q6UXS9); assay: Activation of caspase (unknown origin); assay type: protein assay
hERG (KCNH2) [20] = target: T2, hERG (KCNH2) (Homo sapiens, UniProt Q12809); assay: Inhibition of human ERG at 5 mg/ml by binding assay relative to control; parameters: dose or concentration left out as unconfirmed
[21] = Mean residence time in Sprague-Dawley rat at 3 mg/kg, iv; assay type: ADME, organism-based; details: in vivo; how it was run: as §5
hERG (KCNH2) [22] = target: T2, hERG (KCNH2); assay: Inhibition of human ERG at 600 nM by voltage clamp method relative to control
hERG (KCNH2) [23] = target: T2, hERG (KCNH2); assay: Inhibition of human ERG at 1.5 mg/ml by binding assay relative to control; parameters: dose or concentration left out as unconfirmed
Cytochrome P450 2C8 = target: T3, Cytochrome P450 2C8 (Homo sapiens, UniProt P10632); assay: Inhibition of CYP2C8 (unknown origin) preincubated followed by substrate addition; assay type: ADME
T3 sequence (P10632 whole entry): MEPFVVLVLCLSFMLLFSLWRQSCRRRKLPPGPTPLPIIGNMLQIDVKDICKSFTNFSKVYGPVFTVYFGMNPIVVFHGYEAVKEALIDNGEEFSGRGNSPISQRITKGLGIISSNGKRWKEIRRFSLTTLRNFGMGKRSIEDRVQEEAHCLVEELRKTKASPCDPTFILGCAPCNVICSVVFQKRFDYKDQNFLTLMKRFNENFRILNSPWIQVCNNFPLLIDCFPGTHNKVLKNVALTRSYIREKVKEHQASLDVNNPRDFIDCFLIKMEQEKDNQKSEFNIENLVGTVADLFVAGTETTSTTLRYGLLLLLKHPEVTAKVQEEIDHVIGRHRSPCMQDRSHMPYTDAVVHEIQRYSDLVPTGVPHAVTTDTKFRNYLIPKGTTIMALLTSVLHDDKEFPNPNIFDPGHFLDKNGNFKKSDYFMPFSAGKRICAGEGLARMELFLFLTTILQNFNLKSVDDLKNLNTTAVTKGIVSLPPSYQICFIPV

COLO 205 = assay: Antiproliferative activity against human COLO205 cells harboring BRAF V600E/D mutant measured after 4 days; assay type: functional, cell-based; details: COLO 205, 96 h
[24] = Apparent permeability across apical to basolateral side in human Caco2 cells; assay type: ADME, cell-based; details: Caco-2, read-out: permeability

T2 sequence (Q12809 whole entry): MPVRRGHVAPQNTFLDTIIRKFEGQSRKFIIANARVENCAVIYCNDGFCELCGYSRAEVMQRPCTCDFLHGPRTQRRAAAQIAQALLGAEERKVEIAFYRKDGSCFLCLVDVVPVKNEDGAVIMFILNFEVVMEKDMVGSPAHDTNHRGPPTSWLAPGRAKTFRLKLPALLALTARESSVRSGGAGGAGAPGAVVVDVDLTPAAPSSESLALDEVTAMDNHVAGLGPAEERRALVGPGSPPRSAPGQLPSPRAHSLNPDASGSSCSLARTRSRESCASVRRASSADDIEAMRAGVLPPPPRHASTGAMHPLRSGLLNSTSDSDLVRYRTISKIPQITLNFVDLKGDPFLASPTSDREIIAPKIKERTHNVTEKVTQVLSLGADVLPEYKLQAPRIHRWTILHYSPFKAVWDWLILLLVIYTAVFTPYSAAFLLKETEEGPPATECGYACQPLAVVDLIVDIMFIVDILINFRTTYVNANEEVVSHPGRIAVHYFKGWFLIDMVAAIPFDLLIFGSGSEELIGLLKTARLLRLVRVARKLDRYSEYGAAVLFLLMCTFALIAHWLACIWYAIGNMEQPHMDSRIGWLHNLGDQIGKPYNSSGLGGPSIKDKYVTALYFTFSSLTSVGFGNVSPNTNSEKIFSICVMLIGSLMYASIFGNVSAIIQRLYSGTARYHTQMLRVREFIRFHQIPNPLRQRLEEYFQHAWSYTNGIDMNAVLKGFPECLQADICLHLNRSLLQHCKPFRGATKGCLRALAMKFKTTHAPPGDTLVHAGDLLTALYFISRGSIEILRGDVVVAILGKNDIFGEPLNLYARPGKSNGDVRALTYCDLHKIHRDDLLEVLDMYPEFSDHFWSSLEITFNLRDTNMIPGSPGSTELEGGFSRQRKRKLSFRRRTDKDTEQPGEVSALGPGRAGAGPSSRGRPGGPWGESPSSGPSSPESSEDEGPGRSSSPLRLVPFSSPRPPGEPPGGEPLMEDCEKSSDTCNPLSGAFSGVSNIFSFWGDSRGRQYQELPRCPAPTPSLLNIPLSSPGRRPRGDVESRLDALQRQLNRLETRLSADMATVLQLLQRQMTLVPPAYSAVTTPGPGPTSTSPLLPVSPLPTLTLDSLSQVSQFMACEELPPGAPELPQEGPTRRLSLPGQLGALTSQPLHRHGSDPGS
T1 sequence (P27361 whole entry, looked up): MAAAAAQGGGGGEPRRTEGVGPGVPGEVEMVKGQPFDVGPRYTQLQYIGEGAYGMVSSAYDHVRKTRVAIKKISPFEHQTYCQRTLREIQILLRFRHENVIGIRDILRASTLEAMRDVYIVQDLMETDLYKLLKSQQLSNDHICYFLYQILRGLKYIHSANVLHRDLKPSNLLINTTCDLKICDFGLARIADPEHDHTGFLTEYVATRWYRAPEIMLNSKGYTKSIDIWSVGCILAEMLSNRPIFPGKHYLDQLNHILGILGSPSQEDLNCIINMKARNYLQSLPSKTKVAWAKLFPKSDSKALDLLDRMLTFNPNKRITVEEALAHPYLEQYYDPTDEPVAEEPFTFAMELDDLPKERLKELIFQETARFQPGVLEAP
T1 sequence (P28482 whole entry, looked up): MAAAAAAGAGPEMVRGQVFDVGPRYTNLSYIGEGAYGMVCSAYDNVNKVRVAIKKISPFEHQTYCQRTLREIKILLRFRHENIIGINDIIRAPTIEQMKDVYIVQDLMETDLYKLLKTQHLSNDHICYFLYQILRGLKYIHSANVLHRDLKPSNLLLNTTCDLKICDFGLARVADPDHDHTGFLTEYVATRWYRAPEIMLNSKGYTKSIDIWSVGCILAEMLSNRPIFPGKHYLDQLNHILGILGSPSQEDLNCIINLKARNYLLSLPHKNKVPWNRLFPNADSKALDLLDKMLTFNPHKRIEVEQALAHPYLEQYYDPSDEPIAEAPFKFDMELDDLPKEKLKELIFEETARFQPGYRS
Cytochrome P450 3A4, sequence (P08684 whole entry): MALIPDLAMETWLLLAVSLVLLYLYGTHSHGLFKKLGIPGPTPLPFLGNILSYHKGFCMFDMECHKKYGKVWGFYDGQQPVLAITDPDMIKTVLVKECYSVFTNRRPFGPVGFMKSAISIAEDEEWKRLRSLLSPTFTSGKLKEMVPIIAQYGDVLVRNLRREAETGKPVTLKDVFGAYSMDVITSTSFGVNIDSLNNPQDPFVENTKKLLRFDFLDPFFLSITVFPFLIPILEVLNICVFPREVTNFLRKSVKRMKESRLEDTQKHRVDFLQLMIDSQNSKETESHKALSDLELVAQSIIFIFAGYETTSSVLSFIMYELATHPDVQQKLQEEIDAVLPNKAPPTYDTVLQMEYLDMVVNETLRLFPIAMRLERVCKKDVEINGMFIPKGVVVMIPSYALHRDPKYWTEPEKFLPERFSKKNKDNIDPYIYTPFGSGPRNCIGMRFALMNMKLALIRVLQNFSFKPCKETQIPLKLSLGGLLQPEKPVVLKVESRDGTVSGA
Cytochrome P450 2C19, sequence (P33261 whole entry): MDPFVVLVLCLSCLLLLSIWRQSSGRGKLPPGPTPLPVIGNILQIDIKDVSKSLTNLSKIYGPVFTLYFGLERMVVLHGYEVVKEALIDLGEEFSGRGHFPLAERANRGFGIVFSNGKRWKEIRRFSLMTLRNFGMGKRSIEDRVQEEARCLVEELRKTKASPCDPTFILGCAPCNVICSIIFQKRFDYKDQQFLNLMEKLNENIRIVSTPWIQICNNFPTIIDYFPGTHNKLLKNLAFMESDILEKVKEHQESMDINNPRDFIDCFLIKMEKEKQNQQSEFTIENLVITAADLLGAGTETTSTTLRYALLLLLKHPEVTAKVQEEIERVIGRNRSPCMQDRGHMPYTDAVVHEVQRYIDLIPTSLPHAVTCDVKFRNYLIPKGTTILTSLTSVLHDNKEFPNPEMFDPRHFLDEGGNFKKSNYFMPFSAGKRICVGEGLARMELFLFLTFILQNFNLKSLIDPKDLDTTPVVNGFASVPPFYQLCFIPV
Mitogen-activated protein kinase 1, sequence (P28482 whole entry): as the sequence (P28482 whole entry, looked up) above
Mitogen-activated protein kinase 3, sequence (P27361 whole entry): as the sequence (P27361 whole entry, looked up) above

For `CS[C@@]1(C(=O)Nc2ccc3[nH]nc(-c4ccc(OC(C)C)nc4)c3c2)CCN(CC(=O)N2CC=C(c3ccc(-c4ncn(C)n4)cc3)CC2)C1` [MK-8353], the bioavailability [1] was 50%, the Activity (Cavia porcellus [2]) was “Non-Toxic” and the IC50 (A2058) was 371 nM. For the same molecule, the Papp B→A [3] was 40 ×10⁻⁶ cm/s, the inhibition [4] was 100% and the IC50 [5] was 7 nM. The MRT [6] was 1.9 h, the inhibition [7] was “Dose-dependent effect” and the bioavailability [8] was 2%. The Activity (Cavia porcellus [9]) was “Non-Toxic”, the fraction unbound at 10 µM [10] was < 0.01 and the IC50 [11] was 20 nM. For the same molecule, the fraction unbound at 10 µM [12] was < 0.01, the half-life [13] was 1.3 h and the IC50 (HT-29) was 51 nM. For the same molecule, the Activity (Cavia porcellus [14]) was “Non-Toxic”, the half-life [15] was 1.6 h and the clearance [16] was 1 mL/min/kg. The inhibition [17] was “Dose-dependent effect”, the IC50 (Cytochrome P450 3A4) was 1700 nM and the “inhibition (INH)” value (Cytochrome P450 2C19) was “Not Active”. It also gave a bioavailability [18] of 23%, an MRT [19] of 4 h and an Activity (Caspase (Homo sapiens)) of 185 nM. For the same molecule, the inhibition (hERG (KCNH2) [20]) was 6%, the MRT [21] was 2.3 h and the inhibition at 0.6 µM (hERG (KCNH2) [22]) was 16%. It also gave an inhibition (hERG (KCNH2) [23]) of -3.5%, an IC50 (Cytochrome P450 2C8) of 3500 nM and an IC50 (COLO 205) of 23 nM. It also gave a Papp A→B [24] of 13.4 ×10⁻⁶ cm/s.
